Assay results taken from ChEMBL document CHEMBL1128177, “A 3-amino-4-hydroxy-3-cyclobutene-1,2-dione-containing glutamate analogue exhibiting high affinity to excitatory amino acid receptors” (J Med Chem, 1995).

Key:
Rattus norvegicus [1] = species: Rattus norvegicus; assay: (§1) Inhibition of stimulus-evoked kainate/AMPA receptor responses in CA1 pyramidal cells of the rat hippocampus after QUIS exposure.; format: functional, organism-based
In short: (§2)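 Schaffer collateral-evoked CA1 field potential in 500 µm rat hippocampal slices, recording medium with 2.4 mM Mg2+, 34 °C. IC50 from 4-min doubling concentration steps, interpolated at 50% peak-amplitude loss; mean of ≥4 experiments. Measured first, then after 5 min 16 μM L-quisqualic acid and washout, then again after 5 min 2 mM L-α-aminoadipic acid and washout.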

Glutamate NMDA receptor [2] = assay: Inhibition of stimulus-evoked […] NMDA receptor response in lateral perforant path of the rat hippocampus.; format: functional, tissue-based
In short: (§3)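 Rat hippocampal slices (500 µm, male Sprague-Dawley, 30-50 days) with perforant path stimulation (0.1 ms, 4-30 V, 0.1 Hz). Field potential recorded in the dentate granule cell synaptic field of the lateral or medial perforant path at 34 °C. Drug doubled every 4 min from subthreshold up to >70% inhibition or 8 mM. IC50 interpolated from fractional peak amplitude vs log concentration; mean of ≥4 experiments.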

Glutamate NMDA receptor [3] = assay: (§4) Inhibition of stimulus-evoked CA1 pyramidal cell NMDA receptor of the rat hippocampus.; format: functional, tissue-based
In short: (§5)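 Transverse hippocampal slices (500 µm) from 30-50 day male Sprague-Dawley rats. Schaffer collateral stimulation at 0.1 ms, 4-30 V, 0.1 Hz. Extracellular field potential peak amplitude recorded in CA1 stratum radiatum at 34 °C. Medium held 0.1 mM Mg2+ plus 10 μM CNQX to isolate NMDA responses. Drug doubled every 4 min from subthreshold until >70% decline or 8 mM. IC50 interpolated from the log concentration plot; mean of ≥4 experiments.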

Rattus norvegicus [4] = species: Rattus norvegicus; assay: (§6) Inhibition of stimulus-evoked kainate/AMPA receptor responses in CA1 pyramidal cells of the rat hippocampus before QUIS exposure.; format: functional, organism-based; in short: as §2
Rattus norvegicus [5] = species: Rattus norvegicus; assay: as §1; format: functional; in short: as §2
Rattus norvegicus [6] = species: Rattus norvegicus; assay: Inhibition of stimulus-evoked response in lateral perforant path of the rat hippocampus.
Rattus norvegicus [7] = species: Rattus norvegicus; assay: as §6; format: functional; in short: as §2
[8] = molecular target: T1, Glutamate NMDA receptor (Rattus norvegicus) (UniProt P35439+Q00959+Q00960+Q00961+Q62645+Q8VHN2+Q9R1M7); assay: as §4; format: functional, tissue-based; in short: as §5
Rattus norvegicus [9] = species: Rattus norvegicus; assay: Inhibition of stimulus-evoked kainate/AMPA receptor responses in CA1 pyramidal cells of the rat hippocampus after reversal with alpha AA.; format: functional; in short: as §2
[10] = molecular target: T1, Glutamate NMDA receptor (Rattus norvegicus); assay: Inhibition of stimulus-evoked […] NMDA receptor response in medial perforant path of the rat hippocampus.; format: functional, tissue-based; in short: as §3

IC50 (Rattus norvegicus [1]) | IC50 (Glutamate NMDA receptor [2]) | IC50 (Glutamate NMDA receptor [3]) | IC50 (Rattus norvegicus [4]) | C50 (Rattus norvegicus [6]) | C50 [8] | C50 [10] | Structure (SMILES) | C50 (Rattus norvegicus [5]) | C50 (Rattus norvegicus [7]) | C50 (Rattus norvegicus [9])
> 10 mM | > 10 mM | 5.3 mM | > 10 mM | – | – | – | NCCC/N=c1\c(O)c(O)c1=O | – | – | –
– | – | – | – | > 10 mM | 3.5 mM | – | Cl.NCC/N=c1\c(O)c(O)c1=O | >10 mM | >10 mM | –
– | – | – | – | 0.0034 mM | 0.01 mM | 0.0059 mM | N[C@@H](C/N=c1\c(O)c(O)c1=O)C(=O)O | 0.00055 mM | 0.0011 mM | 0.001 mM
